Among the data in ChEMBL document CHEMBL1150128, “New antioxidant hydroquinone derivatives from the algicolous marine fungus Acremonium sp” (J Nat Prod, 2002) are Activity and inhibition values, retold here.

Calls of active or inactive are those of the source. The rule behind the calls is not given here.

In assay [1] the test system is Radical scavenging activity. Put plainly: Antioxidant activity assessed as DPPH free radical scavenging activity at 50 ug/mL. It is filed as functional. In outline: (§1)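 Ethanolic sample (1 mg/mL stock) is mixed with DPPH (1 mM stock) in EtOH, shaken briefly, and held at room temperature in the dark for 30 min. Radical scavenging is read as absorbance at 517 nm of sample versus control. Results are reported at the listed concentrations in µg/mL.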
A general note: Loss of DPPH colour is used to gauge radical scavenging.

Assay [2] concerns Radical scavenging activity. Put plainly: Antioxidant activity assessed as DPPH free radical scavenging activity at 500 ug/mL. It is filed as functional. A digest of the protocol: as §1
Assay [3] addresses Human immunodeficiency virus type 1 reverse transcriptase (Human immunodeficiency virus 1) (UniProt Q72547). Put plainly: Inhibition of HIV1 reverse transcriptase by ELISA. For orientation: In an ELISA, binding on a coated surface is turned into a signal by an enzyme label.
In assay [4] the test system is Radical scavenging activity. The assay is described as follows: Antioxidant activity assessed as DPPH free radical scavenging activity at 100 ug/mL. It is filed as functional. In outline: as §1
For assay [5], the system named is Radical scavenging activity. The assay is described as follows: Antioxidant activity assessed as DPPH free radical scavenging activity at 25 ug/mL. It is filed as functional. A digest of the protocol:
as §1

Assay [6] deals with Radical scavenging activity. The assay is described as follows: Antioxidant activity assessed as DPPH free radical scavenging activity at 5 ug/mL. It is filed as functional. A digest of the protocol:
as §1

Assay [7] deals with Tyrosine-protein kinase Lck (Homo sapiens) (UniProt P06239). Put plainly: Inhibition of p56lck by ELISA.
The nature of assay [8]: Antioxidant activity assessed as inhibition of linolenic acid peroxidation at 7.4 ug/mL by TBARS assay. It is filed as functional. A digest of the protocol: (§2)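 Linolenic acid methyl ester (70 mM stock in EtOH) is oxidized with sample (1 or 0.2 mg/mL ethanolic stock) in 50 mM phosphate buffer pH 7.2 with SDS and FeSO4 in 0.025 M HCl. Incubation is 50 °C for 30 min, then covered at 60 °C for 30 min, then room temperature for 4 min. Readout is A532 minus A600, with % inhibition calculated against sample blank, control and blank.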

Assay [9] is described as follows: Antioxidant activity assessed as inhibition of linolenic acid peroxidation at 37 ug/mL by TBARS assay. It is filed as functional. In outline:
as §2

Sequence of Tyrosine-protein kinase Lck (Homo sapiens) (P06239 2-509 limits assumed): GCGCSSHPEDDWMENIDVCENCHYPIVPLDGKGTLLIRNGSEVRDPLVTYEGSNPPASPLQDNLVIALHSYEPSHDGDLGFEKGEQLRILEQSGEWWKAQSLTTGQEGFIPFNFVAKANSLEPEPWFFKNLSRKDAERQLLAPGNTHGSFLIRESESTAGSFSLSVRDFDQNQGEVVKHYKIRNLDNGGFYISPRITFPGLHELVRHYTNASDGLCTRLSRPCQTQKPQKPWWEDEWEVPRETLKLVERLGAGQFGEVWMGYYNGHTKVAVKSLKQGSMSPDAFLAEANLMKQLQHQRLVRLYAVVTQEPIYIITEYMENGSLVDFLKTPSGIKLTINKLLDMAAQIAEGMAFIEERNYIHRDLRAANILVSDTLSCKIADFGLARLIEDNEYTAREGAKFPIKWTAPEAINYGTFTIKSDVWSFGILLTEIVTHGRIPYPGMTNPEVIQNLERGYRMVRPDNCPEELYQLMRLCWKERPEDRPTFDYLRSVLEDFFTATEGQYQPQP

As to `C=C(C)C1Cc2c(O)ccc(O[C@@H]3O[C@H](CO)[C@@H](O)[C@H](O)[C@H]3O)c21` (some centres undefined), the Activity in assay [1] is 27.7%; in assay [2], 79.9%; in assay [4], 43%; in assay [5], 17.5%; in [6] it was 5.6%. The result in assay [3] and in assay [7] was inactive.

As usually defined, the inhibition is the relative decrease from the control value, in per cent. Take `COC(=O)CCC(C(=O)O)=C(C)C`: the Activity in assay [1] was found to be 3.4%; in assay [2], 35.1%; in assay [4], 10.3%. Moreover, in assay [8], the inhibition is -8.6%.

Regarding `CC(C)(O)C(O)Cc1cc(O)ccc1O` (centres undefined), the Activity in assay [1] was 90.7%; in [2], 82.9%; in assay [4], 89.9%; in [5] it was 90.2%. Besides, the inhibition in assay [8] was found to be 2%; in assay [9], 16.6%.

`Cc1cc(C(C)(C)C)c(O)c(C(C)(C)C)c1`: the Activity amounted to 41.1% in assay [1]; 89.8% in [2]; 63.8% in [4]; 24.2% in [5]; 6% in assay [6]. The inhibition in assay [8] amounted to 36.2%; in assay [9], 43.9%.

In the case of `COC(=O)C(CCC(=O)O)=C(C)C`, the Activity in [1] came to 3.4%; in assay [2], 35.1%; in assay [4] it was 10.3%. Further, the inhibition in [8] was -8.6%.

For `CC1(C)Oc2ccc(O)cc2CC1O` (centres undefined), the Activity in assay [1] was determined as 85.1%; in [2], 89.9%; in assay [4] it was 89.1%; in assay [5] it was 72.9%; in assay [6], 25.7%. Moreover, the values for the inhibition in assay [8] and in [9] were -9.8% and 9.2%, respectively. Moreover, the outcome in assay [3] and in [7] was inactive.

For the compound `C=C(C)C(CCC(=O)OC)C(=O)O` (centres undefined), the Activity was 3.4% in [1], 35.1% in [2] and 10.3% in assay [4]. Moreover, the inhibition in assay [8] is -8.6%.

Consider `C=C(C)C1Cc2c(O)ccc(O)c21` (centres undefined), for which the Activity stood at 90% in assay [1]; 90.1% in [2]; 90% in assay [4]; 85.5% in assay [5]; 26% in assay [6]. Further, the inhibition turned out to be 13.9% in assay [8] and 35.5% in [9]. Further, the result in assay [3] and in [7] was inactive.

As to `CC(C)(O)C1Cc2cc(O)ccc2O1` (centres undefined), the Activity in [1] is 89.1%; in [2], 90.4%; in [4], 90.2%; in assay [5] it was 85.8%; in assay [6], 35.3%. Moreover, the inhibition in [9] turned out to be 15.9%. For the same compound, the result in [3] and in [7] was inactive.

In the case of `OC[C@H]1O[C@@H](Oc2ccc(O)cc2)[C@H](O)[C@@H](O)[C@@H]1O`, the Activity in assay [1] turned out to be 23.5%; in [2] it was 78.6%; in assay [4], 52.6%; in assay [5], 18.3%; in assay [6], 1.9%.

Turning to `CC(C)=C(CCC(=O)O)C(=O)O`, the Activity was -0.5% in assay [1], 15.3% in assay [2] and 3.8% in assay [4]. Moreover, in assay [8], the inhibition was -9%. For the same compound, the result in assay [3] and in assay [7] was inactive.
